High-throughput results as filed in PubChem.
TCR-CD3 inh: inhibitors of human TCR-CD3 interaction, primary screen, biochemical, fluorescence, TAMRA-labeled TCR probe; inhibition, % at 9.4 µM; AID 651800, 2012; 360,000 tested, 0.37% active; T-cell receptor (TCR); in the data active = inhibition above about 19%;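 note: recombinant mutant TCR 2C K166C tagged with TAMRA read by polarization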
UHRF1 binding: UHRF1 methylated DNA binding inhibitors, primary screen, counter-screen for MBD2 inhibitor project, biochemical, TR-FRET, human UHRF1, single concentration; UHRF1 binding to methylated oligo; inhibition, % at 4.4 µM; 370,000 tested, 0.75% active; AID 687016, 2013; in the data active = inhibition above about 21%;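 note: UHRF1 SRA domain binding a hemimethylated CpG hairpin DNA probe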
LEDGF integ inh: blockers of LEDGF/p75-dependent integrase strand transfer – biochemical, TR-FRET, high throughput, primary screen; HIV-1 integrase (with human LEDGF/p75); TR-FRET IN-LEDGF/p75 DNA integration, Eu/Cy5; inhibition, % at 3.7 µM; 370,000 tested, 0.64% active; AID 743269, 2014;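 active = inhibition above the screen-wide mean plus 3 SD, cut at about 13% in these data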;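 note: signal is the Cy5 over europium emission ratio at 671 and 618 nm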
ARFGAP1 inhibitor: inhibitors of rat ARFGAP1 GAP activity, primary screen, biochemical, fluorescence polarization, GDP tracer. ADP-ribosylation factor GTPase-activating protein 1 (Rattus norvegicus), Q62848. Arfgap1-stimulated ARF1 GTP hydrolysis, GDP FP detection. inhibition, % at 16.5 µM. 360,000 tested, 0.26% active. AID 651572, 2012;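 active = inhibition above a per-plate limit, mean inhibition of low control wells plus 3 SD, cut at about 25% in these data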
Target sequence (Q62848 1-136 limits assumed): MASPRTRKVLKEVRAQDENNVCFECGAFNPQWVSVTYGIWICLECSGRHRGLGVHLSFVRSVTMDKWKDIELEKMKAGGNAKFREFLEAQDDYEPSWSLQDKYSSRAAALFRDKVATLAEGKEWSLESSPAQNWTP
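Material – truncated rat Arfgap1 GAP domain · Buffer or medium – HEPES-based buffer, pH 7.5 · Reagent – human ARF1(Δ1-17)-GTP substrate · Dosing – 16.5 µM single point, 1.26% DMSO · Schedule – GTP hydrolysis reaction 2 h at 25 °C · Technique – GDP detection by fluorescence polarization · Benchmarks – No-Arfgap1 wells (100%) versus DMSO full-reaction wells (0%) · Repeats – single replicate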
MBD2 inh: inhibitors of MBD2 binding to methylated DNA, primary screen, biochemical, TR-FRET, DNA-binding domain, human; MBD2 binding to methylated oligonucleotide; inhibition, % at 4.4 µM; 370,000 tested, 0.31% active; AID 686964, 2013; in the data active = inhibition above about 13%
ASAP1 GAP inh: inhibitors of human ASAP1 ArfGAP activity, primary screen, biochemical, fluorescence polarization. Arf-GAP with SH3 domain, ANK repeat and PH domain-containing protein 1 (Homo sapiens), …. ASAP1-stimulated ARF1 GTP hydrolysis, GDP FP detection. inhibition, % at 16.5 µM. 360,000 tested, 0.19% active; in the data active = inhibition above about 25%
Target sequence (Q9ULH1 325-724 limits assumed): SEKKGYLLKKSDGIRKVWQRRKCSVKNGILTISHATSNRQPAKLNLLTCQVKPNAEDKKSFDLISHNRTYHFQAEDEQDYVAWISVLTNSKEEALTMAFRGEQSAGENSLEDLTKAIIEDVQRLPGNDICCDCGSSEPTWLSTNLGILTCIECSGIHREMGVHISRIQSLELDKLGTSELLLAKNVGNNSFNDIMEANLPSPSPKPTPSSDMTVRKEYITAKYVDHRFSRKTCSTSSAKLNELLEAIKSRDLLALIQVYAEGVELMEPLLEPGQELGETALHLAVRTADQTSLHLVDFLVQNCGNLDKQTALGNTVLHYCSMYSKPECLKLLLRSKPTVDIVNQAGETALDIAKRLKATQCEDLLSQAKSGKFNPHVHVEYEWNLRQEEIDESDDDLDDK
IN multimer up: HIV-1 IN multimer formation enhancers, counter-screen for LEDGF/p75 integration inhibitor project, biochemical, TR-FRET; shares compounds with LEDGF integ inh; TR-FRET HIV-1 integrase multimerization; activation, % at 7.7 µM; 2,000 tested, 17% active; AID 1053131, 2014; in the data active = activation above about 8.9%
TRFRET interf: TR-FRET optical interference artefacts, confirmation, artefact control for LEDGF/p75-dependent integration inhibitor project, biochemical, HIV-1 IN multimerization; shares compounds with LEDGF integ inh; TR-FRET optical interference counterscreen; inhibition, % at 7.7 µM; 2,000 tested, under 10 active; AID 1053135, 2014;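 active = inhibition above the mean over all tested compounds plus 3 SD, which no compound reached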
LEDGF integ conf: inhibitors of HIV-1 IN-LEDGF/p75 DNA integration, confirmation, biochemical, TR-FRET; shares compounds with LEDGF integ inh; TR-FRET LEDGF/p75-dependent HIV-1 integration; inhibition, % at 3.7 µM; 2,000 tested, 36% active; AID 1053136, 2014; in the data active = inhibition above about 14%
Of the large screens only hits and unclear results are named; the others gave an inactive call (follow-up assays come after a bar, where shown). An excerpt weighted towards active compounds, which were near 2% of everything screened.

O=C(NCCc1nnc2ccc(SCC(=O)N3CCCC3)nn12)c1ccc(F)cc1	none
NC(=O)/C(=C\c1ccc([N+](=O)[O-])o1)c1ccco1	LEDGF integ inh 22 | IN multimer up inactive | TRFRET interf inactive | LEDGF integ conf 28
COc1ccc(C(CNCC(O)COc2c(C)ccc(C)c2C)N(C)C)cc1 (stereo not given)	LEDGF integ inh 14 | IN multimer up inactive | TRFRET interf inactive | LEDGF integ conf inactive
CC(C=CC(O)=C1C(=O)CNC1=O)=C[C@@H](C)C1OC2(C)OC(C(=O)C3O[C@@]32C)C1C (stereo not given in full)	LEDGF integ inh 22 (no result: ARFGAP1 inhibitor) | IN multimer up inactive | TRFRET interf inactive | LEDGF integ conf inactive
CC(C)CCN1C(=O)COc2ccccc2C1c1nnnn1-c1ccc2c(c1)OCCO2 (stereo not given)	none (no result: TCR-CD3 inh, ARFGAP1 inhibitor, ASAP1 GAP inh)
COc1ccc(-n2nc(C(=O)O)cc2-c2ccccc2)cc1	LEDGF integ inh 29 | IN multimer up inactive | TRFRET interf inactive | LEDGF integ conf inactive
COc1ccnc2c1c(=O)n(Cc1ccc(Cl)cc1Cl)c(=O)n2C	none
Cc1cccc[n+]1CCCCCCCCCC[n+]1ccccc1C	LEDGF integ inh 21 | IN multimer up inactive | TRFRET interf inactive | LEDGF integ conf inactive
O=C(c1ccc2c(c1)C(=O)N(CCCO)C2=O)c1ccc2c(c1)C(=O)N(CCCO)C2=O	none
C[C@H](O)[C@@H]1CN2CCc3ccc(N4CCOCC4)cc3[C@@H]2C[C@@H]1N(C)C(=O)c1ccco1	none (no result: TCR-CD3 inh, ARFGAP1 inhibitor, ASAP1 GAP inh)
CN(C)c1ccc(O)c2c1CC1CC3C(N(C)C)C(=O)C(C(N)=O)=C(O)[C@@]3(O)C(=O)C1=C2O (stereo not given in full)	LEDGF integ inh 22 | IN multimer up 10.0 | TRFRET interf inactive | LEDGF integ conf inactive
COc1ccc(C2SCC(=O)N2c2ccc(F)cc2)cc1 (stereo not given)	none
COc1cc(C)cc(C(=O)O)c1C1=C(O)c2cccc(O)c2C(=O)C1=O	UHRF1 binding 23, LEDGF integ inh 18 | IN multimer up 13 | TRFRET interf inactive | LEDGF integ conf 19
C/C=C(\C)C(=O)Nc1cccc(C2=NOC3(C2)C[C@H](C(N)=O)N(C(=O)c2cc([N+](=O)[O-])cc([N+](=O)[O-])c2)C3)c1 (stereo not given in full)	none
CCOC(=O)C1CCCN(C(=O)c2cc(C(C)(C)C)nn2C)CC1 (stereo not given)	none
O=c1c2ccccc2nc(SCc2ccc(F)cc2Cl)n1CCCN1CCOCC1	none
COc1cc(C(=S)N2CCOCC2)cc(OC)c1OC(=O)c1ccc(C)cc1	none
COc1cccc(-c2cnc3c(NC=O)cc(-c4ccoc4)cn23)c1	LEDGF integ inh 13 | IN multimer up inactive | TRFRET interf inactive | LEDGF integ conf inactive
CCN(c1ccccc1)S(=O)(=O)c1cc(OC)ccc1OC	LEDGF integ inh 52 | IN multimer up inactive | TRFRET interf inactive | LEDGF integ conf inactive
NC(=O)CSCc1cccc(Br)c1	LEDGF integ inh 33 | IN multimer up inactive | TRFRET interf inactive | LEDGF integ conf inactive
Cc1ccc(C(=O)NC(C)C2CC3CCC2C3)cc1 (stereo not given)	none
CN(C)c1ccc(O)c2c1CC1CC3[C@@H](N(C)C)C(=O)C(C(N)=O)C(=O)[C@]3(O)C(=O)C1C2=O (stereo not given in full)	LEDGF integ inh 37 | IN multimer up inactive | TRFRET interf inactive | LEDGF integ conf inactive
COc1cc(CCCN2CCNC[C@H]2Cc2cccc3ccccc23)cc(OC)c1OC	LEDGF integ inh 44 | IN multimer up inactive | TRFRET interf inactive | LEDGF integ conf inactive
Cn1c(CNC(=O)c2ccc(Cl)cc2)nnc1SCC(=O)Nc1sc2c(c1C#N)CCCC2	none
Cc1cc(S(=O)(=O)n2cnc3cc([N+](=O)[O-])ccc32)ccc1Cl	none
CCOC(=O)[C@]12CCC=C1N(CCC1=CCCCC1)C(=O)[C@H](CC(=O)N1CCC(c3ccccc3)CC1)C2	none
Cc1ccc(C(=O)N2CCC2(C)C(=O)NC(C)C)cc1 (stereo not given)	none
O=C(N/N=C/C=C/c1ccco1)c1cccnc1	LEDGF integ inh 27 | IN multimer up inactive | TRFRET interf inactive | LEDGF integ conf 34
COC(=O)N(C)C[C@@H]1OCc2cnnn2CCCC(=O)N([C@H](C)CO)C[C@H]1C	none
CC(NC(=O)C(=O)NN=C1CCCC1)c1ccccc1 (stereo not given)	none
Cn1c(CC(=O)Nc2ccccc2)n[nH]c1=S	none
CCOC(=O)/C=C/C(=O)Nc1ccccc1-c1ccccc1NC(=O)/C=C/C(=O)OCC	LEDGF integ inh 56 | IN multimer up inactive | TRFRET interf inactive | LEDGF integ conf inactive
O=C(Cc1cccs1)N/N=C/C=C/c1ccco1	LEDGF integ inh 17 | IN multimer up inactive | TRFRET interf inactive | LEDGF integ conf 31
N=c1c(C(=O)NCCc2ccccc2)cc2c(=O)n3ccccc3nc2n1Cc1ccco1	LEDGF integ inh 17 | IN multimer up inactive | TRFRET interf inactive | LEDGF integ conf inactive
